Bioassay records from PubChem.
Most compounds without a hit are left out; they make up all but 3.2% or so of the library.
TRPML3 agonist = agonists of human TRPML3 channel; Q8TDD5; HEK293 TRPML3-YFP, Fluo-8 calcium fluorescence; 100% = the carbachol control signal; activation, % at 3 µM; 220,000 tested, 0.29% active;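 active means activation above its plate's cutoff, the mean activation of the plate's test wells plus 3 SD, cut at about 12% in these data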;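 further: 0% = DMSO only wells and 100% = carbachol wells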
Target sequence (Q8TDD5 whole entry, looked up): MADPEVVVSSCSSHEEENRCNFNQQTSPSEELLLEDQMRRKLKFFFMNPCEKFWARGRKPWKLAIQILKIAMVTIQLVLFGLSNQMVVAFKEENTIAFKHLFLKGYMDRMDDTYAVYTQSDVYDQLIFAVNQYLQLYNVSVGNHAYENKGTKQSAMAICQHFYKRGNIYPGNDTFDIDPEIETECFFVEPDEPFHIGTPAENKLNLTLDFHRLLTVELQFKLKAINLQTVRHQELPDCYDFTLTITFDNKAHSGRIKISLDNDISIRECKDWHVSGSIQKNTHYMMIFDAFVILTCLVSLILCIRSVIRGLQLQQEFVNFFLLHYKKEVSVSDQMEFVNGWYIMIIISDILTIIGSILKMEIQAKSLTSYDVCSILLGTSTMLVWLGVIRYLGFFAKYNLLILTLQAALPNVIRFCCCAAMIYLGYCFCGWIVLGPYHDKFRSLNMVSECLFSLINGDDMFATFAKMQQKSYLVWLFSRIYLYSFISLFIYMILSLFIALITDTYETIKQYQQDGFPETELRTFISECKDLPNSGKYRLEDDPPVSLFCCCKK
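Test system: TRPML3-YFP stable HEK293 cells. Doses: single point at 3 µM. Incubation: dye loading 1 h 37 °C then 30 min ambient, 125 s read. Signal: Fluo-8 calcium dye fluorescence, ex 470-495, em 515-575 nm. Measure: percent activation from peak-to-basal fluorescence ratio, scaled between DMSO and carbachol.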
CHO parental Ca = counter-screen: ATP calcium response change in parental CHO cells. parental CHO-K1, ATP-induced calcium, Fluo-8 fluorescence. inhibition, % at 5.6 µM. 330,000 tested, 0.63% active;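 active means inhibition above that plate's mean sample inhibition plus 3 SD, cut at about 26% in these data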;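 further: 0% = ATP-challenged DMSO wells and 100% = DMSO wells without ATP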
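Test system: untransfected parental CHO cell line; also added: ATP stimulus; dosing: 5.6 µM, single dose; signal: calcium-sensitive Fluo-8 fluorescence; measure: percent inhibition of ATP-evoked calcium rise, normalized to controls; benchmarks: low control ATP plus DMSO, high control DMSO only; replication: one well per compound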
OX1R antag-1 = antagonists of human orexin 1 receptor | O43613 | CHO/OX1R cells, Fluo-8 calcium fluorescence, orexin A | inhibition, % at 5 µM | 330,000 tested, 0.43% active | AID 434989;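 active means inhibition above its plate's threshold, mean inhibition of all tested compounds on the plate plus 3 SD, cut at about 37% in these data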;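 further: 0% = orexin A challenge wells and 100% = SB-334867-A antagonist wells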
GPR7 antag = blocks human GPR7 receptor signaling; inhibition, % at 4.4 µM; GPR7-expressing cells, fluorescence antagonist assay; 290,000 tested, 1.1% active; in the data active means inhibition above about 16%, passing the limit was not always enough;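 further: cells stimulated with the agonist NPW; 0% = agonist with vehicle and 100% = vehicle without agonist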
OX1R antag-2 = OX1R (human) antagonism | OX1R-expressing cells, FRET antagonist read-out | inhibition, % at 6.6 µM | 330,000 tested, 1.8% active; in the data active means inhibition mostly above about 38%, no sharp cut-off; inactive means mostly below about 40%;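 further: 0% = agonist challenge alone and 100% = reference antagonist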
TRPN1 ag = zebrafish TRPN1 (NompC) channel agonism; activation, % at 3 µM; AID 1424; 220,000 tested, 0.18% active; HEK293 zebrafish TRPN1-YFP, Fluo-8 calcium fluorescence; 100% = response to 87 µM carbachol;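 active means activation above its plate's cutoff, the mean activation of test wells on that plate plus 3 SD, cut at about 19% in these data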;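 further: 0% = DMSO alone and 100% = 87 µM carbachol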
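Material: zebrafish TRPN1-YFP in HEK293 cells; Doses: single test compound dose, 3 µM nominal, 0.3% DMSO; Timing: dye loading 1 h at 37 °C, then 30 min room temperature; Technique: intracellular calcium fluorescence with Fluo-8; Benchmarks: high carbachol 87 µM, low DMSO alone.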
OX1R HTRF confirm = confirmation of human orexin 1 receptor antagonists, HTRF format; shares compounds with OX1R antag-2; OX1R-expressing cells, HTRF antagonist assay; inhibition, % at 6.6 µM; 1,800 tested, 49% active; AID 492964; in the data active means inhibition above about 55%;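 further: CHO cells expressing OX1R stimulated with orexin A at about EC80; 0% = agonist challenge alone and 100% = reference antagonist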
CHO-K1 HTRF cnt = counter-screen: parental CHO-K1 HTRF response. 1,800 tested, 48% active. AID 493232. parental CHO-K1 cells, HTRF counterscreen. shares compounds with OX1R antag-2. inhibition, % at 6.6 µM; in the data active means inhibition above about 17%;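 further: 0% = agonist challenge with vehicle and 100% = vehicle alone without agonist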
* hit, by the source's call; x = not tested or not shown.

SMILES	TRPML3 agonist	CHO parental Ca	OX1R antag-1	GPR7 antag	OX1R antag-2	TRPN1 ag	OX1R HTRF confirm	CHO-K1 HTRF cnt
COc1cc2c(cc1O)CC[n+]1cc3c(OC)c(OC)ccc3cc1-2	1	-12	-5	6	77*	1	42	37*
O=Cc1c(Sc2ccccn2)nc2ccccn2c1=O	1	-5	-11	-11	96*	1	37	45*
Cc1ccc(NC(=O)CN(C)C(=O)Cc2ccc(Cl)cc2Cl)cc1	x	-2	-17	13	32	x	x	x
N#Cc1cc2c(=O)n3ccccc3nc2n(CCCn2ccnc2)c1=N	0	-4	-22	11	82*	1	48	68*
O=C(Cn1cccc1C(=O)c1ccccc1)NCCC1=CCCCC1	-1	-15	-36	-10	98*	-1	23	2
O=C(c1ccco1)N1CCN(C(=O)C2CCN(S(=O)(=O)c3cccc4nsnc34)CC2)CC1	1	-3	-10	0	100*	-1	30	47*
Cc1ccc(C)c(Nc2ncnc(N)c2[N+](=O)[O-])c1	1	-16	7	-5	9	-1	x	x
Cc1c(Cl)cccc1N(Cc1ccc(C(=O)O)cc1)S(=O)(=O)c1ccccc1	1	-19	6	-11	13	-1	x	x
CC(C)NC(=O)c1ccc2c(c1)S(=O)(=O)c1ccccc1C2=O	1	-10	-4	5	153*	-1	47	63*
Cn1cc([N+](=O)[O-])c(C(=O)NNC(=O)c2ccc([N+](=O)[O-])cc2)n1	1	-14	-1	-7	98*	0	43	53*
COc1cccc(C2c3[nH]c4ccccc4c3C[C@H]3C(=O)N(CCCO)CC(=O)N23)c1OC (stereo partly specified)	x	-12	-16	12	21	x	x	x
Cn1c(=O)c2c(nc(NNC(=O)C(F)(F)F)n2C)n(C)c1=O	1	0	-7	-8	7	0	x	x
O=C(NCc1ccccc1)Nc1cccn(Cc2ccccc2Cl)c1=O	1	-11	-13	-17	21	4	x	x
CCCC(NC(=O)CCc1c(C)c2cc3c(-c4ccccc4)coc3cc2oc1=O)C(=O)O (stereo unspecified)	x	-1	-12	12	18	x	x	x
COc1ccccc1NC(=O)N1C2CCCC1CC(NC(=O)c1ccccc1)C2 (stereo unspecified)	0	-6	-10	-5	14	2	x	x
OC(CSc1ccc(F)cc1)CN1CCN(c2ccccc2)CC1 (stereo unspecified)	0	1	-19	-16	21	-1	x	x
CCCC(=O)Nc1cc(OC)c(C(=O)OC)cc1Cl	0	-12	-19	-9	17	0	x	x
CCC(=O)NC1=C(Nc2ccc(N)cc2)C(=O)c2ccccc2C1=O	x	-18	-18	-13	82*	x	71*	121*
Cc1cc(=O)n2[nH]c(=O)c(N=Nc3ccccc3)c2[nH]1	-1	-5	-3	-8	126*	0	49	58*
Cc1ccc(NC(=O)/C=C/c2cccc(C(F)(F)F)c2)cc1	0	-6	-21	-3	13	0	x	x
COc1ccc(S(=O)(=O)Nc2ccccc2C(=O)N2CCOCC2)cc1C	x	-8	-18	12	9	x	x	x
O=C1CN(C(=O)Cn2ncc(Cl)c(Cl)c2=O)c2ccccc2N1	0	x	x	2	x	1	x	x
Cc1ccc2nc3c(cc(C(=O)NCC4CCCO4)c(=N)n3CC3CCCO3)c(=O)n2c1 (stereo unspecified)	x	-10	-14	-11	140*	x	49	72*
Cc1ccc(C)c(OCC(=O)Nc2ccc3c(c2)OCO3)c1	-1	-22	-26	-2	1	0	x	x
O=C(CCNS(=O)(=O)c1cccc2nsnc12)N1CCc2ccccc21	0	-21	-20	-8	95*	-1	26	22*
SMILES	TRPML3 agonist	CHO parental Ca	OX1R antag-1	GPR7 antag	OX1R antag-2	TRPN1 ag	OX1R HTRF confirm	CHO-K1 HTRF cnt
CN=C(C)/C(C(=O)OC)=C(/O)c1ccc(Cl)cc1Cl	0	-9	-12	-7	1	0	x	x
Clc1cccc(Nc2nc(-c3ccncc3)cs2)c1	-1	6	19	-17	80*	-3	33	11
CN(c1ccccc1)S(=O)(=O)c1ccc(C(=O)N2CCCC2)cc1	x	-6	-15	x	9	x	x	x
O=C(CCCNC(=O)c1ccc(Cl)cc1)Nc1nccs1	x	-7	-21	x	3	x	x	x
CCCCc1ncc(CN2CCC(n3nccc3NC(=O)c3ccccc3Cl)CC2)[nH]1	x	-12	-14	-4	17	x	x	x
O=S(=O)(Nc1nc2ccccc2nc1N1CCN(CCO)CC1)c1cc(F)ccc1F	x	-1	-4	x	4	x	x	x
Cc1ccc(C)c(NC(=O)CN(C)C(=O)CN2C(=O)C3CCCCC3C2=O)c1 (stereo unspecified)	x	-20	-25	x	5	x	x	x
O=C(CSc1nnc2nnc3ccccc3n12)N1CCOCC1	x	-1	2	-1	94*	x	72*	103*
CC(=O)c1ccc(OCC(=O)N(C)CC(=O)Nc2ccc(N3CCOCC3)cc2)cc1	x	-16	-3	x	4	x	x	x
CCOC(=O)c1sc(NC(=O)Nc2ccccc2Cl)cc1C	2	-6	0	-12	78*	3	53	8
Cc1ccccc1-n1nc(C(=O)O)c(C)c(C#N)c1=O	0	2	-13	-5	101*	-1	50	36*
COc1ccc(-c2ccc(SCC(=O)N3CC(=O)Nc4ccccc43)nn2)cc1	x	-5	-18	-9	97*	x	19	6
Cc1ccc(NC(=S)NCc2ccc3c(c2)OCO3)cc1C	0	-17	-11	-10	4	1	x	x
Cc1cccc(C(=O)NC(=S)NNC(=O)c2cccs2)c1	5	-8	-4	-8	5	5	x	x
Cc1ccnc(N2C(=O)c3cccc4c([N+](=O)[O-])ccc(c34)C2=O)c1	-1	9	12	13	107*	-2	48	73*
Cc1c(/C=C2\NC(=O)NC2=O)c2ccccc2n1C	x	-4	-9	-2	9	x	x	x
